This is a sample that favours compounds with a hit; in the whole collection about 4.3% have one here.
Rin1 Abl inh: blocks binding of human Rin1 to Abl | P00519+Q13671 | TR-FRET Rin1/Abl binding, biochemical | inhibition, % at 7.35 µM | 0.4% of 360,000 active | AID 588664; in the data active means inhibition above about 5%, passing the limit was not always enough
ALR H2O2 inh: blocks human ALR sulfhydryl oxidase activity; AID 485317; purified ALR, DTT oxidation, H2O2 HRP-luminol luminescence; 3.8% of 290,000 active; inhibition, % (concentration not given with the values); P55789;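 active means mean replicate inhibition above about 79%, with every replicate also reaching it, limit read from the data; inconclusive means only one of the two criteria met; inactive means mean below limit and not every replicate reaching it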
RBBP9 inhibitor: inhibitors of human serine hydrolase RBBP9. O75884. recombinant RBBP9, FP-Rh probe fluorescence polarization. inhibition, % at 7.94 µM. 0.2% of 220,000 active. AID 1515;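 active means inhibition above the campaign mean of all tested compounds plus 3 SD, cut at about 14% in these data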;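 further: plate controls were DMSO wells with RBBP9 for no effect and wells lacking RBBP9 protein for full effect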
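System: RBBP9 protein | Quantity: 2.5 µM RBBP9 dispensing solution, before mixing | Reagent: FP-Rh probe, 375 nM dispensing solution | Timing: Enzyme-compound preincubation 30 min, then probe labeling 45 min, 25 °C | Measured by: Fluorescence polarization | Read-out: % inhibition | Replication: One well per compound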
PREPL inh: human PREPL enzyme inhibition. 0.68% of 320,000 active. Q4J6C6. recombinant PREPL, fluorescence polarization activity-based probe. inhibition, % at 5.96 µM. AID 2751; in the data active means inhibition above about 43%;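 further: 0% = enzyme with DMSO and 100% = wells lacking enzyme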
Target sequence (Q4J6C6 whole entry, looked up): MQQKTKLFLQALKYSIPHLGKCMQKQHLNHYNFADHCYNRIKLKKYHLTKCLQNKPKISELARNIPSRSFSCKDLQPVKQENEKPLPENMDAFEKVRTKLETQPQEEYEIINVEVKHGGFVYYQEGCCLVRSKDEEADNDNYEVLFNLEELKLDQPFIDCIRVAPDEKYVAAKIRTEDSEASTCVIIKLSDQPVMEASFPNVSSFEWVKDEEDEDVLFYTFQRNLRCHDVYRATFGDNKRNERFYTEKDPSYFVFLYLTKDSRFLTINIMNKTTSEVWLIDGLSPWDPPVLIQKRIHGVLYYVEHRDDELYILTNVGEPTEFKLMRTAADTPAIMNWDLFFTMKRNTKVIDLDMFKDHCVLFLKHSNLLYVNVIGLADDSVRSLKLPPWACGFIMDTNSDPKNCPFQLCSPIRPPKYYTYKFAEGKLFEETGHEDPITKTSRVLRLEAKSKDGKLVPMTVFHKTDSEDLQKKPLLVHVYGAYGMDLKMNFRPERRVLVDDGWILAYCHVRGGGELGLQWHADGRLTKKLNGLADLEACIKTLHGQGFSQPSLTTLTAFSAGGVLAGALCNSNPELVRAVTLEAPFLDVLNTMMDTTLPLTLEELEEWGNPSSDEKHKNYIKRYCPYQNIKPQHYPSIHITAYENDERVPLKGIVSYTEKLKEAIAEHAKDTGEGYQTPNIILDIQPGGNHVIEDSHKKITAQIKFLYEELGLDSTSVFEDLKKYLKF
UBC13 inh: blocks human UBC13 polyubiquitin chain formation; 0.47% of 330,000 active; inhibition, % at 20 µM; AID 485273; TR-FRET; in the data active means inhibition above about 45%, passing the limit was not always enough; inconclusive means no clear call, values can overlap the other calls
UBC9 SUMO inh: blocks human SUMOylation mediated by UBC9; AID 2006; P63279; inhibition, % at 35 µM; 0.36% of 290,000 active; HTRF SUMOylation assay, SAE1/SAE2 + UBC9, in vitro; in the data active means inhibition above about 50%, passing the limit was not always enough; inconclusive means no clear call, values can overlap the other calls
Starred values were filed as active, the others as inactive; ? = inconclusive; · = no result shown.

SMILES	Rin1 Abl inh	ALR H2O2 inh	RBBP9 inhibitor	PREPL inh	UBC13 inh	UBC9 SUMO inh
c1ccc(CN2CCC(Nc3ncnc4sccc34)CC2)cc1	-2	-1	-1	6	22	6
CN(CC(=O)Nc1c(Cl)cccc1Cl)C(=O)c1ccc2ccccc2n1	0	·	·	·	-5	·
CSc1sc(-c2ccnc(=S)[nH]2)c(-c2ccccc2)c1C#N	-3	96*	-1	-4	17	35
COc1ccccc1Oc1c(C)oc2c(CN3CCOCC3)c(O)ccc2c1=O	-2	-5	-8	-11	14	29
NC1=NC[C@H](Cc2ccccc2)N1CC1CCCCC1	3	-8	·	6	4	·
CCCCSCCCNC(=O)Nc1ccc(C)c(C)c1	4	-6	-3	-4	-8	-6
Cc1ccc(CN2CCSc3ccc(C(=O)NCCCN4CCOCC4)cc32)cc1	-2	98*	·	41	35	20
COc1ccc(C=O)cc1CSc1ccccn1	-3	97*	-17	-7	-7	7
COCc1cc(=O)n2[nH]cc(-c3ccccc3)c2n1	0	50	·	0	-4	17
O=C(N/N=C(\Cc1ncc[nH]1)c1ccccc1)c1cccnc1	-6	-9	11	9	-30	5
CC(=O)Nc1c(Br)cc2c(c1Br)Cc1cc([N+](=O)[O-])ccc1-2	2	·	·	·	·	·
COc1cc(/C=C/C(=O)C2C(=O)C=C(C)OC2=O)cc(OC)c1O (stereo unspecified)	-2	99*	-4	-3	-12	3
CCN(CC)c1ccc(/C=N/NC(=O)Nc2nonc2N)cc1	-1	99*	-1	9	8	-21
COc1c(Cl)cc(-c2noc(C)c2C(=O)NC(C)C)cc1Cl	-4	93*	2	-2	-2	-5
NC(=S)NNc1c(F)c(F)c(F)c(F)c1F	0	98*	-4	10	-6	12
COc1ccc(CCC(=O)N2CCCC(Nc3ccc(OC)cc3)C2)cc1 (stereo unspecified)	-3	99*	·	10	-6	15
CC(C)Oc1ccc(C(=O)CCN2CCOCC2)cc1	0	53	·	-5	-1	·
CC(C)(CC(=O)O)CC(=O)Nc1ccc(Cl)c(Cl)c1	-4	-2	-3	1	2	11
COc1ccc(CC(=O)NCCC(C)C)cc1S(=O)(=O)N1CCOCC1	-2	-15	-8	10	-8	3
C=CCOc1cccc(C(=O)N2CCCC(Nc3ccc(F)cc3)C2)c1 (stereo unspecified)	-1	59	·	40	-10	1
Oc1c(Br)cc(Br)cc1CNc1cccc2cccnc12	4	-104	·	14	-64	75*
COc1cc(/C=N/NC(=O)C(=O)NCC2CCCO2)ccc1O (stereo unspecified)	2	99*	-3	10	-11	10
Cc1ccc(S(=O)(=O)Oc2ccc(/C=C3\C(=N)N4N=C(S(C)(=O)=O)SC4=NC3=O)cc2)cc1	2	92*	·	1	-23	24
CC(=O)Nc1cc(-c2cccc(F)c2)cn2c(-c3ccc(F)c(Cl)c3)cnc12	-5	·	·	·	·	·
O=c1c2ccccc2nc2n1CCc1c-2[nH]c2ccccc12	-1	-13	·	-4	-4	·
SMILES	Rin1 Abl inh	ALR H2O2 inh	RBBP9 inhibitor	PREPL inh	UBC13 inh	UBC9 SUMO inh
N#C/C(=C\c1cn(Cc2ccc(F)cc2)c2ccccc12)C(=O)NCc1ccco1	0	6	-10	9	-3	51*
Cc1cc(NC(=O)CSCC(=O)N(c2cccc(Cl)c2)C(C(=O)NC2CCCCC2)c2ccc(O)c(O)c2)no1 (stereo unspecified)	3	99*	-6	10	8	-9
CC(=O)Nc1ccc(NCc2ccc(C)s2)cc1	0	96*	·	-4	-4	4
CCCCn1c(NCc2ccccc2O)nc2ccccc21	-5	98*	3	-3	30	-8
Cc1[nH]nc2c1-c1nc3ccccc3nc1C(C)(C)C2	0	99*	-4	16	16	7
COc1ccc2c(c1OC)C(=O)OC2Nc1nc(-c2ccc(-c3ccccc3)cc2)cs1 (stereo unspecified)	0	96*	-1	22	2	-7
O=C(C1CCCN(S(=O)(=O)c2cc(Cl)ccc2Cl)C1)N1CCOCC1 (stereo unspecified)	2	0	·	12	-12	1
O=C(CC1SC(N2CCCC2)=NC1=O)Nc1ccc(C(=O)NCCOc2ccccc2F)cc1 (stereo unspecified)	6	·	·	·	-3	·
Cc1ccc(SCc2noc(C(=O)NC(C)C)c2C(=O)O)cc1C	1	96*	-4	-3	-14	3
O=C(CNC(=O)c1ccc(Cl)cc1)NCC(F)(F)F	-1	-4	-3	5	-8	-2
COc1ccc(C(=Cc2cc(OC)c(OC)cc2[N+](=O)[O-])C(=O)O)cc1	1	·	·	·	·	·
Nc1ncnc2oc(-c3ccco3)c(-c3ccco3)c12	1	-14	-2	20	61*	78*
CCCCCC1(C)NC(=S)N(c2ccccc2)N1 (stereo unspecified)	1	-3	-11	1	1	-4
CC(=O)N1CCN(C(=S)NC(=O)c2c(-c3ccccc3Cl)noc2C)CC1	-5	95*	-4	13	-1	-6
Cc1cc(C(=O)NCCc2ccc(Cl)cc2)no1	-2	1	-1	3	21	10
CC1(C(=O)NS(=O)(=O)c2ccc(C#N)cc2)CCN1C(=O)c1cccc2ccccc12 (stereo unspecified)	0	·	·	·	·	·
O=c1oc(-c2cccs2)nc2sc3c(c12)CCC3	0	-1	-2	11	1	51*
COc1cccc(NC(=O)C2C3C=CC(O3)C2C(=O)NCc2cccnc2)c1 (stereo unspecified)	-2	98*	-3	-7	5	27
O=C(NCc1ccc2c(c1)OCO2)c1ccc(CS(=O)Cc2cccc(Cl)c2)o1 (stereo unspecified)	-3	94*	·	1	-8	2
